# Cl transport mod = modulates chloride dependent transport by human KCC2. Q9H2X9. KCC2 cells, thallium flux FluoZin-2 fluorescence. B-score of Tl+ flux slope (higher = more flux/activation; lower = inhibition) at 10 µM. 2.2% of 190,000 active. AID 1456;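 active = thallium flux slope and its plate-corrected score both differing from the plate sample mean at a set confidence after two filtering rounds, in either direction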;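 also: slope of fluorescence scaled to starting intensity during 10 to 20 s after thallium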
# NPY Y1 blocker = antagonists of human neuropeptide Y receptor Y1; 1% of 200,000 active; HEK293-CNG Y1 cells, membrane potential fluorescence; NPY at EC95, then isoproterenol; P25929; inhibition, % at 3.6 µM; AID 1040;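 active = inhibition above the campaign mean inhibition of all tested compounds plus 3 SD, cut at about 20% in these data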;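 also: 0% = DMSO wells given NPY plus isoproterenol and 100% = isoproterenol alone without NPY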
#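 Benchmarks – high control isoproterenol alone, low control NPY with isoproterenol · Material – HEK293 Y1/CNG channel cell line · Times – dye 3 h, compound 60 min room temperature, stimulation 45 min · Probe or stimulus – NPY (25 nM), isoproterenol (1 µM), Ro 20-1724 (25 µM) · Evaluation – % inhibition of NPY effect · Signal – fluorescence, membrane potential probe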
# Furin inh = human furin inhibition; P09958; purified furin, fluorogenic substrate cleavage; inhibition, % at 20 µM or 30 µM; 0.061% of 220,000 active; in the data active = inhibition above about 25%
# Target sequence (P09958 108-714 limits assumed): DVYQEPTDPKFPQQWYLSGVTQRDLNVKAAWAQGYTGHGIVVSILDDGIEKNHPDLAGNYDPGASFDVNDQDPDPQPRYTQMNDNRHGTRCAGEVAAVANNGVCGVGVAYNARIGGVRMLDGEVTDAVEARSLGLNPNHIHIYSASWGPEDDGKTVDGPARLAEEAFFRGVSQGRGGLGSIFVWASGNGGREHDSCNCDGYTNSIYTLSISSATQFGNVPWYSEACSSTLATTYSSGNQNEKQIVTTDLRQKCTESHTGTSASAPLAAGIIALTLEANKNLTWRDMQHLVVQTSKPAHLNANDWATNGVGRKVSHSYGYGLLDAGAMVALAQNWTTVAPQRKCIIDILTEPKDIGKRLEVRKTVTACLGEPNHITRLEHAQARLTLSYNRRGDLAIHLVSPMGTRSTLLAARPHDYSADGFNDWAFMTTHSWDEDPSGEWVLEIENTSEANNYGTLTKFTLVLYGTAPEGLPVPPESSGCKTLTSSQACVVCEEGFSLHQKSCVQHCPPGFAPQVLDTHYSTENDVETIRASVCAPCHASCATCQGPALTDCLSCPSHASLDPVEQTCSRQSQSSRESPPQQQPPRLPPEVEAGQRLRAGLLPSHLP
# NPY2 pot ag = potentiators or agonists of human neuropeptide Y receptor Y2. AID 1359. cells expressing NPY-Y2, potentiator/agonist read-out. P49146. 0.45% of 220,000 active. activation, % at 3.6 µM; in the data active = activation above about 27%;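 also: cells stimulated with NPY near EC25 plus isoproterenol at EC100; 0% = vehicle plus submaximal agonist and 100% = vehicle plus saturating agonist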
# NPY-Y1 PAM-ag = human NPY-Y1 potentiation or agonism, primary screen; activation, % at 3.6 µM; 0.37% of 220,000 active; NPY-Y1 expressing cells, potentiator/agonist activation; P25929; in the data active = activation above about 33%, passing the limit was not always enough;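 also: cells stimulated with NPY at EC10 then isoproterenol at EC100; 0% = low agonist plus stimulus and 100% = saturating agonist plus stimulus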
# NPY-Y2 antag = NPY-Y2 (human) receptor antagonism; P49146; NPY-Y2 expressing cells, antagonist mode; inhibition, % at 2.7 µM; 0.99% of 140,000 active; in the data active = inhibition above about 17%;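 also: 0% = vehicle with agonist challenge and 100% = reference antagonist with challenge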
# KCC2 secondary = KCC2 (human) modulation, secondary assay; shares compounds with Cl transport mod; HEK293-KCC2, thallium flux, FluoZin2 fluorescence; hits give high values; normalised thallium flux (F/F0 slope) at 10 µM; 15% of 3,700 active; AID 1713;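 active = thallium flux slope above the same plate's solvent-only control mean plus 3 SD; inconclusive = the two replicate wells disagree; inactive = no significant difference from solvent-only control wells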
# KCC2 bumet counter = bumetanide-insensitive thallium flux in KCC2 cells with ouabain, counter-screen; shares compounds with Cl transport mod; HEK293-KCC2 + bumetanide/ouabain, thallium flux FluoZin2; hits give high values; normalized thallium flux at 10 µM; 49% of 3,700 active;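 active = thallium entry rate above the same plate's blocked-transporter control wells by more than 3 SD; inconclusive = the two repeat wells disagree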;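 also: raw slope of fluorescence over initial fluorescence between 10 and 20 s after thallium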
# KCC2 sec2 = confirmation of human KCC2 transport modulators. normalized thallium flux at 10 µM. AID 1715. 23% of 3,700 active. shares compounds with Cl transport mod. HEK293-KCC2, thallium flux FluoZin2 fluorescence; actives lie on both sides; F/F0 rise rate, 10–20 s post-thallium;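 active = thallium flux slope more than 3 SD above or below the plate's solvent-only control mean, mostly below; inconclusive = the two repeat wells disagreed; inactive = no significant shift from solvent-only controls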;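 also: raw slope with 0.1% DMSO as baseline and bumetanide as block control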
# HEK counter1 = counter-screen for KCC2 modulators: effect in parental HEK293 cells; 46% of 3,700 active; AID 1716; thallium flux FluoZin2, ouabain; baseline-ratio fluorescence slope, 10–20 s after thallium; thallium flux rate (normalised fluorescence) at 10 µM; shares compounds with Cl transport mod;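 active = thallium flux rate significantly above the same plate's solvent-only control wells, beyond their mean plus 3 SD; inconclusive = the two replicate wells gave conflicting results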
# KCC2 ouabain = confirmation of human KCC2 modulators with ouabain; shares compounds with Cl transport mod; HEK293-KCC2, thallium flux FluoZin2 fluorescence; bidirectional: low = inhibitor, high = activator; raw Tl+ flux slope (below DMSO = inhibition, above = activation) at 10 µM; 48% of 3,700 active; AID 1717;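 active = thallium flux slope beyond 3 SD from same-plate DMSO control mean in most replicates, usually higher, sometimes lower; inconclusive = repeat tests gave conflicting results; inactive = no significant difference from controls in most replicates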;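 also: slope of initial-normalized fluorescence between seconds 10 and 20 after thallium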
# HEK293 Tl flux2 = parental HEK flux effect, counter-screen 2. thallium flux slope at 10 µM. shares compounds with Cl transport mod. 33% of 3,700 active. HEK293 parental, thallium flux FluoZin-2 fluorescence slope. AID 1718;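 active = thallium flux slope above the same plate's solvent-control mean plus 3 SD in both duplicate wells; inconclusive = duplicate wells that disagreed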;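 also: run without ouabain in cells lacking the KCC2 cotransporter; slope of fluorescence scaled to its starting value between 10 and 20 s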
# Starred values were filed as active, the others as inactive; ? = inconclusive; nt = no result shown. The list is not random: actives were taken first. Their share in the collection is about 3.7%.
SMILES,Cl transport mod,NPY Y1 blocker,Furin inh,NPY2 pot ag,NPY-Y1 PAM-ag,NPY-Y2 antag,KCC2 secondary,KCC2 bumet counter,KCC2 sec2,HEK counter1,KCC2 ouabain,HEK293 Tl flux2
Clc1c(-c2nnc3n2CCC3)sc2ccccc12,-1.56,-2.1,-19.9,13.4,19.0,0.4,nt,nt,nt,nt,nt,nt
O=C1NC(=S)SC1=C1CCCC1,17.7*,-1.9,12.2,-13.6,-26.5,4.9,0.00656,0.0283*,0.0425*,0.0286*,0.0368*,0.0319*
O=C(OCC(=O)N1CCc2ccccc2C1)c1ccc(N2CCOCC2)c([N+](=O)[O-])c1,-4.3*,2.2,-10.6,-4.4,-11.9,6.9,0.00556,0.00502,0.0218*,0.0072,?,0.0113
Cn1c(=O)c([N+](=O)[O-])c(NCCc2ccccc2)c2ccccc21,-0.00492,4.8,-9.8,-14.7,-18.2,2.8,nt,nt,nt,nt,nt,nt
O=Cc1cccn1-c1nccc(-c2ccco2)n1,-2.2,7.7,-19.2,-16.0,-15.7,nt,nt,nt,nt,nt,nt,nt
O=C(COC(=O)C1CCN(C(=O)c2ccc(Cl)cc2)CC1)NC1CCS(=O)(=O)C1 (stereo unspecified),0.53,1.4,-15.2,13.1,6.9,nt,nt,nt,nt,nt,nt,nt
COCC1CCN(c2nc3nonc3nc2N2CCSCC2)C1 (stereo unspecified),0.762,1.2,-5.9,10.0,1.2,nt,nt,nt,nt,nt,nt,nt
O=C(COc1ccc2ccccc2c1)NNC(=O)c1cnccn1,0.426,1.7,-30.2,6.4,1.4,3.8,nt,nt,nt,nt,nt,nt
Cc1ccc(CCc2nnc(SCC(=O)Nc3cc(Cl)ccc3Cl)n2-c2ccccc2)o1,-4.74*,3.8,2.3,-7.7,-3.2,12.2,0.00827,0.005,0.0308,0.00641,0.0262,0.00954
Cc1ccc(/C=C2\NC(=S)NC2=O)cc1[N+](=O)[O-],3.04*,3.1,-24.6,-0.3,-25.3,nt,0.0155,0.00407,0.0301,0.00702,0.0177,0.00869
COCCNC(=S)NC(=O)c1ccc(C(C)(C)C)cc1,8.36*,5.3,-19.3,3.6,-2.8,nt,0.00975,0.0246*,0.03,?,0.0192,0.0106
Nc1ccc(C(=O)OCC(=O)N2CCc3ccccc3C2)cc1[N+](=O)[O-],-5.94*,-6.3,-4.3,0.5,-0.4,-0.2,0.00566,0.0058,0.0273*,?,0.012*,0.0103
Cc1cc(NC(=O)c2c(-c3c(Cl)cccc3Cl)noc2C)n(C)n1,-0.144,nt,-11.3,-10.8,3.3,nt,nt,nt,nt,nt,nt,nt
O=C(NNC(=S)NC1CCCCC1)c1sc2ccccc2c1Cl,1.88,14.9,-21.4,-10.2,9.8,6.9,nt,nt,nt,nt,nt,nt
CCCCOc1ccc(C(=O)NC)cc1,1.74,2.4,-25.8,12.1,5.3,0.4,nt,nt,nt,nt,nt,nt
CCCCCc1cccnc1,1.12,nt,-20.4,9.9,12.4,nt,nt,nt,nt,nt,nt,nt
CCn1nc(C)c(/C=N/NC(=S)Nc2ccc(Cl)cc2Cl)c1C,4.47*,-7.4,-9.6,5.1,21.3,-2.3,0.00815,0.0105*,0.031,0.0084*,?,?

# Assay outcomes (PubChem BioAssay)
